Source: ChEMBL document CHEMBL4138243, “Synthesis, biological evaluation, and metabolic stability of phenazine derivatives as antibacterial agents” (Eur J Med Chem, 2018)
≈ marks a conversion by molar mass, not a printed value. Calls of active or inactive are those of the source. The calls are words filed in the database; no cut-off is given here.

Legend:
Staphylococcus aureus [1] = assay: Antibacterial activity against methicillin-resistant Staphylococcus aureus USA300 JE2 after 24 hrs by broth microdilution method; assay type: functional; settings: USA300 JE2, 24 h
Summary of the method: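 Broth microdilution. Test material taken from a 1 mg/mL DMSO stock and serially diluted 2-fold in Mueller Hinton broth containing 5% DMSO. Wells inoculated with a direct colony suspension at 0.5 McFarland, then incubated statically at 37 °C for 24 h. MIC is the lowest concentration with no growth, read by eye and by OD600. Vancomycin and gentamicin as positive controls. Run in triplicate.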

Escherichia coli [2] = assay: Antibacterial activity against Escherichia coli K-12 after 24 hrs by broth microdilution method; assay type: functional
Summary of the method: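 Broth microdilution per ASM Clinical Microbiology Procedures Handbook (3rd ed.); 1 mg/mL DMSO stock serially 2-fold diluted in Mueller Hinton broth with 5% DMSO; inoculum from direct colony suspension at 0.5 McFarland; static incubation 37 °C, 24 h. MIC = lowest concentration without visible growth (eye and OD600). Vancomycin and gentamicin positive controls, medium negative control; triplicate.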

Staphylococcus aureus [3] = assay: Antibacterial activity against methicillin-resistant Staphylococcus aureus USA300 JE2 at 10 ug after 24 hrs by Kirby Bauer method; assay type: functional; settings: USA300 JE2, 24 h, read-out: DIZ
Summary of the method: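 Disc diffusion reference, streptomycin 10 µg. 0.5 McFarland inoculum spread on Mueller Hinton agar with 6 mm discs. Incubated at 37 °C and inhibition zone diameter measured after 24 h.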

Staphylococcus aureus [4] = assay: Antibacterial activity against methicillin-resistant Staphylococcus aureus USA300 JE2 at 10 times MIC after 6 days by Kirby Bauer method; assay type: functional, organism-based
Summary of the method: (§1)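 Mutant-resistance disc assay. Culture grown in Mueller Hinton broth for 4 h, diluted to 1.5 × 10^8 CFU/mL (0.5 McFarland) and spread on Mueller Hinton agar. 6 mm paper discs loaded with compound in DMSO at 10 × MIC. Plates at 37 °C. Inhibition zone diameter read at 24 h. Plates then kept 6 days and checked for colonies growing inside the zone.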

Staphylococcus aureus [5] = assay: Antibacterial activity against methicillin-resistant Staphylococcus aureus USA300 JE2 at 10 times MIC after 24 hrs by Kirby Bauer method; assay type: functional; summary of the method: as §1
Staphylococcus aureus [6] = assay: Inhibition of biofilm formation of methicillin-resistant Staphylococcus aureus USA300 JE2 at 8 times MIC after 24 hrs by crystal violet staining-based assay relative to control; assay type: functional
Summary of the method: (§2)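 Biofilm formation inhibition. Gelatin-coated wells received 2-fold dilutions in TSB with 0.5% glucose plus cells at 2 × 10^6 CFU/mL from fresh culture. Incubated at 37 °C for 24 h. Wells gently rinsed, stained with 0.1% crystal violet for 10 min, destained in methanol:acetic acid:water 4:1:5 and read at OD540.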

[7] = Toxicity in Galleria mellonella larvae assessed as survival at 3 ug/ml after 96 hrs relative to control; assay type: organism-based; settings: in vivo
[8] = Stability in tris buffer at pH 7.4 at 1 uM after 2 hrs by LC-MS/MS method; assay type: physicochemical; settings: pH 7.4, 2 h
Summary of the method: (§3)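 Stability tested in simulated gastric fluid (pH 1.2), simulated intestinal fluid (pH 6.8) and 50 mM tris buffer (pH 7.4) using literature protocols.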

[9] = Metabolic stability in human liver S9 fraction at 1 uM after 5 to 60 mins by LC-MS/MS method; assay type: ADME, subcellular; settings: s9, 1 µM
Summary of the method: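 Compounds incubated with human liver S9 fraction, covering phase I and phase II enzymes; depletion followed over incubation time as percent remaining. Mean ± S.D., n = 3.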

Staphylococcus aureus [10] = assay: Induction of biofilm dispersion of methicillin-resistant Staphylococcus aureus USA300 JE2 at 1 to 32 ug/ml after 24 hrs by crystal violet staining-based assay relative to control; assay type: functional, organism-based
Summary of the method: (§4)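 Preformed-biofilm dispersion. Gelatin-coated wells seeded with 1 × 10^6 CFU/mL in TSB with 0.5% glucose and grown 24 h at 37 °C. Medium replaced with 2-fold dilutions in fresh TSB with 0.5% glucose, then a further 24 h at 37 °C. Biofilm fixed with methanol, stained with 0.1% crystal violet, dissolved in methanol:acetic acid:water 4:1:5 and read at OD540.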

Staphylococcus aureus [11] = assay: Induction of membrane damage of methicillin-resistant Staphylococcus aureus USA300 JE2 at MIC after 18 hrs by propidium iodide staining-based flow cytometric method; assay type: functional, organism-based
Summary of the method: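 Flow cytometry membrane-permeability assay. […] Propidium iodide stock at 1 mg/mL added, held 15–20 min in the dark, then cells washed three times and resuspended in PBS. Controls: PI-stained untreated cells and cells treated with 70% ethanol.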

Staphylococcus aureus [12] = assay: Induction of membrane damage of methicillin-resistant Staphylococcus aureus USA300 JE2 at 2 times MIC after 18 hrs by transmission electron microscopic method; assay type: functional, organism-based
Summary of the method: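 TEM. […] Cells washed three times in PBS, then fixed in 2% glutaraldehyde with 2% paraformaldehyde in 0.1 M phosphate buffer.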

[13] = Stability in simulated gastric fluid at pH1.2 at 1 uM after 2 hrs by LC-MS/MS method; assay type: ADME; settings: simulated gi fluid, pH 1.2, 2 h; summary of the method: as §3
Escherichia coli [14] = assay: Induction of membrane damage of Escherichia coli K-12 at 2 times MIC after 18 hrs by transmission electron microscopic method; assay type: functional, organism-based
[15] = Stability in simulated intestinal fluid at pH 6.8 at 1 uM after 2 hrs by LC-MS/MS method; assay type: ADME; settings: simulated gi fluid, pH 6.8, 2 h; summary of the method: as §3
Staphylococcus aureus [16] = assay: Inhibition of biofilm formation of methicillin-resistant Staphylococcus aureus USA300 JE2 at MIC after 24 hrs by crystal violet staining-based assay relative to control; assay type: functional; summary of the method: as §2
[17] = Cytotoxicity against HCEC after 24 hrs by MTT assay; parameters: species or system Homo sapiens
Summary of the method: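 HCEC cells grown in HCEC medium at 37 °C in a hypoxia chamber, seeded 6000 cells/well, left 24 h, then exposed 24 h to 200, 100, 50, 25, 12.5, 6.25 or 0 (vehicle) µg/mL. MTT added from a 2 mg/mL stock for 2 h, formazan dissolved in DMSO, absorbance read at 570 nm.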

Staphylococcus aureus [18] = assay: Induction of biofilm dispersion of methicillin-resistant Staphylococcus aureus USA300 JE2 at 2 times MIC after 24 hrs by crystal violet staining-based assay relative to control; assay type: functional; summary of the method: as §4
Staphylococcus aureus [19] = assay: Induction of biofilm dispersion of methicillin-resistant Staphylococcus aureus USA300 JE2 at MIC after 24 hrs by crystal violet staining-based assay relative to control; assay type: functional; summary of the method: as §4
Staphylococcus aureus [20] = assay: Bacteriostatic activity against methicillin-resistant Staphylococcus aureus USA300 JE2 at 3 times MIC after 1 to 24 hrs by time killing assay; assay type: functional, organism-based
Summary of the method: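 Time-kill. Culture grown in Mueller Hinton broth at 37 °C for 6 h, adjusted to about 7.5 × 10^6 CFU/mL and exposed to 3 × MIC at 37 °C. Samples taken at 0, 1, 2, 3, 4, 6 and 24 h, serially diluted 10-fold in 0.9% saline and plated on Mueller Hinton agar for 24 h at 37 °C. Colonies counted and plotted as log CFU/mL. Triplicate.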

Galleria mellonella = assay: Toxicity in Galleria mellonella larvae assessed as decrease in survival at 0.5 times MIC after 96 hrs; assay type: organism-based; settings: in vivo

Row | Molecule | MIC (Staphylococcus aureus [1]) [µg/mL] | MIC (Escherichia coli [2]; K-12, 24 h) [µg/mL] | further results
1 | COc1ccc(Br)c2nc3c(C(=O)O)cccc3nc12 | 128 (≈ 384 µM) | 64 (≈ 192 µM) | 
2 | COc1ccc(Br)c2nc3c(C(=O)NS(C)(=O)=O)cccc3nc12 | 128 (≈ 312 µM) | 64 (≈ 156 µM) | 
3 | COC(=O)c1cccc2nc3c(Cl)ccc(Cl)c3nc12 | 128 (≈ 417 µM) | 64 (≈ 208 µM) | 
4 | COc1ccc2nc3c(C(=O)O)cccc3nc2c1 | 256 (≈ 1010 µM) | 64 (≈ 252 µM) | 
5 | COC(=O)c1cccc2nc3cc(OC)ccc3nc12 | 128 (≈ 477 µM) | 64 (≈ 239 µM) | 
6 | O=C(Nc1nnn[nH]1)c1cccc2nc3cccc(Cl)c3nc12 | 32 (≈ 98.2 µM) | 128 (≈ 393 µM) | 
7 | NC(=O)c1cccc2nc3cccc(Cl)c3nc12 | > 256 | 128 (≈ 497 µM) | 
8 | CN(C(=O)c1cccc2nc3cccc(Cl)c3nc12)S(C)(=O)=O | > 256 | 64 (≈ 183 µM) | 
9 | COc1ccc(OC)c2nc3c(C(=O)O)cccc3nc12 | 64 (≈ 225 µM) | 64 (≈ 225 µM) | 
10 | COc1ccc(Br)c2nc3c(C(=O)NC#N)cccc3nc12 | 256 (≈ 717 µM) | 32 (≈ 89.6 µM) | 
11 | N#CNC(=O)c1cccc2nc3cccc(F)c3nc12 | 128 (≈ 481 µM) | 128 (≈ 481 µM) | 
12 | COC(=O)c1cccc2nc3cccc(OC)c3nc12 | 128 (≈ 477 µM) | 128 (≈ 477 µM) | 
13 | CN(C(=O)c1cccc2nc3ccccc3nc12)S(C)(=O)=O | 256 (≈ 812 µM) | 128 (≈ 406 µM) | 
14 | COc1cc(Br)cc2nc3cccc(C(=O)O)c3nc12 | 128 (≈ 384 µM) | 128 (≈ 384 µM) | 
15 | CN[C@@H]1[C@H](O[C@H]2[C@H](O[C@H]3[C@H](O)[C@@H](O)[C@H](N=C(N)N)[C@@H](O)[C@@H]3N=C(N)N)O[C@@H](C)[C@]2(O)C=O)O[C@@H](CO)[C@H](O)[C@H]1O [STREPTOMYCIN] |  |  | zone of inhibition at 10 µg/disc (Staphylococcus aureus [3]): 18 mm
16 | COc1cc(Br)c2nc3c(C(=O)O)cccc3nc2c1 | 64 (≈ 192 µM) | 256 (≈ 768 µM) | 
17 | CC(C)(C)[Si](C)(C)ON |  |  | Activity (Staphylococcus aureus [4]): Active; diameter of the inhibition zone (DIZ) (Staphylococcus aureus [5]): 11 mm
18 | NC(=O)c1cccc2nc3c(Cl)ccc(Cl)c3nc12 | 128 (≈ 438 µM) | 32 (≈ 110 µM) | 
19 | CS(=O)(=O)NC(=O)c1cccc2nc3cccc(Cl)c3nc12 | 2 (≈ 5.96 µM) | 128 (≈ 381 µM) | inhibition (INH) (Staphylococcus aureus [6]): 90%; survival at 96 h [7]: 70%; Stability [8]: Stable; Activity (Staphylococcus aureus [4]): Active; Stability [9]: Stable; Activity (Staphylococcus aureus [10]): inactive; Activity (Staphylococcus aureus [11]): inactive; Activity (Staphylococcus aureus [12]): inactive; diameter of the inhibition zone (DIZ) (Staphylococcus aureus [5]): 16 mm; Stability [13]: Stable; Activity (Escherichia coli [14]): inactive; Stability [15]: Stable
20 | COC(=O)c1cccc2nc3cc(OC)cc(Br)c3nc12 | 128 (≈ 369 µM) | 128 (≈ 369 µM) | 
21 | O=C(NO)c1cccc2nc3cccc(Cl)c3nc12 | 32 (≈ 117 µM) | 128 (≈ 468 µM) | 
22 | CS(=O)(=O)NC(=O)c1cccc2nc3cccc(F)c3nc12 | 64 (≈ 200 µM) | 128 (≈ 401 µM) | 
23 | COC(=O)c1cccc2nc3cc(Br)cc(OC)c3nc12 | 128 (≈ 369 µM) | 128 (≈ 369 µM) | 
24 | CS(=O)(=O)NC(=O)c1cccc2nc3ccccc3nc12 | 128 (≈ 425 µM) | 128 (≈ 425 µM) | 
25 | CS(=O)(=O)NC(=O)c1cccc2nc3c(Cl)ccc(Cl)c3nc12 | 16 (≈ 43.2 µM) | 64 (≈ 173 µM) | inhibition (INH) (Staphylococcus aureus [16]): 82%; Stability [8]: Stable; Activity (Staphylococcus aureus [4]): Active; Stability [9]: Stable; IC50 [17]: 208 µM; Activity (Staphylococcus aureus [18]): 61%; Activity (Staphylococcus aureus [19]): 42%; Activity (Staphylococcus aureus [20]): Active; Activity (Staphylococcus aureus [11]): inactive; Activity (Staphylococcus aureus [12]): inactive; diameter of the inhibition zone (DIZ) (Staphylococcus aureus [5]): 19 mm; Stability [13]: Stable; Activity (Escherichia coli [14]): inactive; Stability [15]: Stable; Activity (Galleria mellonella): Non-Toxic
26 | N#Cc1cccc2nc3cccc(Cl)c3nc12 | > 256 | 64 (≈ 267 µM) | 
27 | Cc1cccc2nc3cccc(C(=O)NS(C)(=O)=O)c3nc12 | 32 (≈ 101 µM) | 32 (≈ 101 µM) | Activity (Staphylococcus aureus [4]): Active
28 | N#CNC(=O)c1cccc2nc3cccc(Cl)c3nc12 | 128 (≈ 453 µM) | 128 (≈ 453 µM) | 
29 | O=C(O)c1cccc2nc3c(Cl)ccc(Cl)c3nc12 | 64 (≈ 218 µM) | 128 (≈ 437 µM) | 
30 | GENTAMICIN |  |  | MIC (Escherichia coli [2]): 0.25 µg/mL
